ChEMBL document CHEMBL4725436, “Gibberellin JRA-003: A Selective Inhibitor of Nuclear Translocation of IKKα” (ACS Med Chem Lett, 2020)
The source made the active and inactive calls. The rule behind the calls is not given here.

Legend:
HCC1599 = assay: Cytotoxicity against human HCC1599 cells assessed as reduction in cell viability measured after 24 hrs by CellTiter-Glo luminescent assay; format: functional, cell-based; conditions: HCC1599, 24 h
Summary of the method: (§1)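 High-throughput viability screen of test agents across a panel of 22 cancerous and noncancerous human cell lines. Viability was read by CellTiter-Glo luminescence.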

PSN1 = assay: Cytotoxicity against human PSN1 cells assessed as reduction in cell viability measured after 24 hrs by CellTiter-Glo luminescent assay; format: functional, cell-based; conditions: PSN1, 24 h; summary of the method: as §1
[1] = molecular target: T1, Nuclear factor NF-kappa-B p105 subunit (Homo sapiens, UniProt P19838); assay: Binding affinity to NF-kappaB p50 (unknown origin) by SPR analysis
T1 sequence (P19838 whole entry): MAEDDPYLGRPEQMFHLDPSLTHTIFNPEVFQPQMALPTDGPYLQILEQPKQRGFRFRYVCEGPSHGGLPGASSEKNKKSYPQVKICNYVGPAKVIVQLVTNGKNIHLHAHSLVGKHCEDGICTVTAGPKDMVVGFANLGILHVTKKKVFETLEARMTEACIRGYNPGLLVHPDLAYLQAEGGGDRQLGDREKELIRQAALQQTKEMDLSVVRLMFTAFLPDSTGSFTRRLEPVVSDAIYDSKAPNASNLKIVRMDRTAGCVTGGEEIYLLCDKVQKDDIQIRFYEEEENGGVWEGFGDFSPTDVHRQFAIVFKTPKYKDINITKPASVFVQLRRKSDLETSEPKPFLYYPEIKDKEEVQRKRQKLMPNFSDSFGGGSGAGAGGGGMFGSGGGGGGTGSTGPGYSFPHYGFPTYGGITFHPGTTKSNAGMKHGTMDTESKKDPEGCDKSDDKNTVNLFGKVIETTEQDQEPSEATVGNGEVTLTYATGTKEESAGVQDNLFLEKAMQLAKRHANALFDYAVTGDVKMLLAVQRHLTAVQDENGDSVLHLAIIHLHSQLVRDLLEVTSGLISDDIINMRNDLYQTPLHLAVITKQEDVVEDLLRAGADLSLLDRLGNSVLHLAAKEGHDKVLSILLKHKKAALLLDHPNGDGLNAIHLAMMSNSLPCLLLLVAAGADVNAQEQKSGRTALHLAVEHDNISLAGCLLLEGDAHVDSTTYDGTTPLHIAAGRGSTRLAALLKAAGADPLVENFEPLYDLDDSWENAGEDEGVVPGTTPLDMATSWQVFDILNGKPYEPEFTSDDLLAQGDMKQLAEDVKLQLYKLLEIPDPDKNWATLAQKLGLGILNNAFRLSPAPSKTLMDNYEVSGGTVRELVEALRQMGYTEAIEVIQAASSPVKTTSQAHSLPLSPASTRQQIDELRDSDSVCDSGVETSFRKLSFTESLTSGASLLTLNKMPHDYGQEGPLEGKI

[2] = Cytotoxicity against human Hs895SK cells assessed as reduction in cell viability measured after 24 hrs by CellTiter-Glo luminescent assay; format: cell-based; conditions: Hs 895.Sk; summary of the method: as §1
Transcription factor p65 = Transcription factor p65 (Homo sapiens, UniProt Q04206); assay: Binding affinity to NF-kappaB RelA (unknown origin) by SPR analysis
Sequence of Transcription factor p65 (Q04206 whole entry): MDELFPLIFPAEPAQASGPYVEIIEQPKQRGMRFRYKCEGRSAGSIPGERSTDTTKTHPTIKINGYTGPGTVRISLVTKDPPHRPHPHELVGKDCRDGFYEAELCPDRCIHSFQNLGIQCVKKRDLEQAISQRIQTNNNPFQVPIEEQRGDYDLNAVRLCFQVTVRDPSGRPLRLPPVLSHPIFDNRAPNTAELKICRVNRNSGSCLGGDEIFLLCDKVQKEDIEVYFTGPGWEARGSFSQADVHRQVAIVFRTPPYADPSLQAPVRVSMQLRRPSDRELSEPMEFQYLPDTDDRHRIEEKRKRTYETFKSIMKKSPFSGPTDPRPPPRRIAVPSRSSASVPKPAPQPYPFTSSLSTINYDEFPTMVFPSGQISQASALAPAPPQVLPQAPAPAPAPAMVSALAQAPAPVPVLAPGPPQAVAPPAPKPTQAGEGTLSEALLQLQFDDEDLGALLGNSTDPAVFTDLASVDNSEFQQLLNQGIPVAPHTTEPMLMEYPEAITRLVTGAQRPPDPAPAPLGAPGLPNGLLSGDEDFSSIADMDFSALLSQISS

NCI-H446 = assay: Cytotoxicity against human NCI-H446 cells assessed as reduction in cell viability measured after 24 hrs by CellTiter-Glo luminescent assay; format: functional, cell-based; conditions: NCI-H446, 24 h; summary of the method: as §1
[3] = Inhibition of IKKalpha/IKKbeta in human HEK293T cells transfected with firefly luciferase gene assessed as inhibition of TNF-alpha-stimulated NF-kappaB signalling preincubated for 1 hr followed by TNF alpha stimulation measured after 3 hrs by luciferase reporter gene assay; format: cell-based; conditions: HEK-293T
Summary of the method: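 Commercial NF-κB-driven luciferase reporter assay in HEK 293T cells stimulated with TNFα. EC50 was derived from the luminescence readout.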

SUD4 = assay: Cytotoxicity against human SU-DHL-4 cells assessed as reduction in cell viability measured after 24 hrs by CellTiter-Glo luminescent assay; format: functional, cell-based; conditions: SU-DHL-4, 24 h; summary of the method: as §1
[4] = Cytotoxicity against human Hs888Lu cells assessed as reduction in cell viability measured after 24 hrs by CellTiter-Glo luminescent assay; format: cell-based; summary of the method: as §1
RCK8 = assay: Cytotoxicity against human RC-K8 cells assessed as reduction in cell viability measured after 24 hrs by CellTiter-Glo luminescent assay; format: functional, cell-based; conditions: RCK8, 24 h; summary of the method: as §1
CA46 = assay: Cytotoxicity against human CA46 cells assessed as reduction in cell viability measured after 24 hrs by CellTiter-Glo luminescent assay; format: functional, cell-based; conditions: CA46, 24 h; summary of the method: as §1
[5] = Cytotoxicity against human Hs578Bst cells assessed as reduction in cell viability measured after 24 hrs by CellTiter-Glo luminescent assay; format: cell-based; summary of the method: as §1
HEK-293T = assay: Cytotoxicity against human HEK293T cells assessed as reduction in cell viability measured after 24 hrs by CellTiter-Glo luminescent assay; format: cell-based; summary of the method: as §1
[6] = Cytotoxicity against human Hs895T cells assessed as reduction in cell viability measured after 24 hrs by CellTiter-Glo luminescent assay; format: functional, cell-based; summary of the method: as §1
Hs-578T = assay: Cytotoxicity against human Hs-578T cells assessed as reduction in cell viability measured after 24 hrs by CellTiter-Glo luminescent assay; format: functional, cell-based; summary of the method: as §1
[7] = molecular target: T2, Inhibitor of nuclear factor kappa-B kinase subunit alpha (Homo sapiens) (UniProt O15111); assay: Binding affinity to IKKalpha in human HeLa cells at 50 uM preincubated with IL-1 beta for 3 hrs followed by incubation with compound for 2 hrs by pull down based western blotting analysis; format: cell-based
T2 sequence (whole entry): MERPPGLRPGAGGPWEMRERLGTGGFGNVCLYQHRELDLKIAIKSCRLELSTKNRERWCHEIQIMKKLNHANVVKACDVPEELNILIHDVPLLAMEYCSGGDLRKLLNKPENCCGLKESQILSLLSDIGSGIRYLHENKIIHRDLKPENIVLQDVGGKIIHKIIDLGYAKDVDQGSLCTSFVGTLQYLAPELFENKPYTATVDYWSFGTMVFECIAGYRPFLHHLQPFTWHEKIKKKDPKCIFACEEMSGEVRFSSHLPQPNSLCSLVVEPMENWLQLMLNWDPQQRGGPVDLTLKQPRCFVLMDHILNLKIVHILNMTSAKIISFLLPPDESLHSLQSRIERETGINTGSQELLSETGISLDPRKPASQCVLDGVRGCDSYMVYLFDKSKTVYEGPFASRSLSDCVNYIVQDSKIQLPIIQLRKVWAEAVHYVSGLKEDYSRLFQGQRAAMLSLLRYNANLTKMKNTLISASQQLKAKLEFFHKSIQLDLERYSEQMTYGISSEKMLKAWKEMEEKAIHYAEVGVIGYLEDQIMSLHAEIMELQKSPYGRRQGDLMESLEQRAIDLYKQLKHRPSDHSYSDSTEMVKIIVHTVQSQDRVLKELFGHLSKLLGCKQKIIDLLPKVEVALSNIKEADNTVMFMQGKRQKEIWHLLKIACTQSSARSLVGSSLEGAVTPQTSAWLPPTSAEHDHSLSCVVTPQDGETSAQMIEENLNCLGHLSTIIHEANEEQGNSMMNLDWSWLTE
Summary of the method: (§2)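 Alkyne-tagged probe pull-down in IL-1β-stimulated HeLa cells. Protein captured by the probe was analysed by Western blotting.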

[8] = molecular target: T2, Inhibitor of nuclear factor kappa-B kinase subunit alpha (Homo sapiens); assay: Inhibition of JRA-031 binding to IKKalpha in TNF-alpha-stimulated human HEK293T cells at 1 uM pretreated with compound for 1 hr followed by labeling with JRA-031 for 1 hr followed by stimulation with TNF-alpha for 1 hr by pull down based mass spectrometry; format: cell-based; conditions: HEK-293T
[9] = molecular target: T3, Inhibitor of nuclear factor kappa-B kinase subunit beta (Homo sapiens) (UniProt O14920); assay: Inhibition of JRA-031 binding to IKKbeta in TNF-alpha-stimulated human HEK293T cells at 1 uM pretreated with compound for 1 hr followed by labeling with JRA-031 for 1 hr followed by stimulation with TNF-alpha for 1 hr by pull down based mass spectrometry; format: cell-based; conditions: HEK-293T
T3 sequence (whole entry): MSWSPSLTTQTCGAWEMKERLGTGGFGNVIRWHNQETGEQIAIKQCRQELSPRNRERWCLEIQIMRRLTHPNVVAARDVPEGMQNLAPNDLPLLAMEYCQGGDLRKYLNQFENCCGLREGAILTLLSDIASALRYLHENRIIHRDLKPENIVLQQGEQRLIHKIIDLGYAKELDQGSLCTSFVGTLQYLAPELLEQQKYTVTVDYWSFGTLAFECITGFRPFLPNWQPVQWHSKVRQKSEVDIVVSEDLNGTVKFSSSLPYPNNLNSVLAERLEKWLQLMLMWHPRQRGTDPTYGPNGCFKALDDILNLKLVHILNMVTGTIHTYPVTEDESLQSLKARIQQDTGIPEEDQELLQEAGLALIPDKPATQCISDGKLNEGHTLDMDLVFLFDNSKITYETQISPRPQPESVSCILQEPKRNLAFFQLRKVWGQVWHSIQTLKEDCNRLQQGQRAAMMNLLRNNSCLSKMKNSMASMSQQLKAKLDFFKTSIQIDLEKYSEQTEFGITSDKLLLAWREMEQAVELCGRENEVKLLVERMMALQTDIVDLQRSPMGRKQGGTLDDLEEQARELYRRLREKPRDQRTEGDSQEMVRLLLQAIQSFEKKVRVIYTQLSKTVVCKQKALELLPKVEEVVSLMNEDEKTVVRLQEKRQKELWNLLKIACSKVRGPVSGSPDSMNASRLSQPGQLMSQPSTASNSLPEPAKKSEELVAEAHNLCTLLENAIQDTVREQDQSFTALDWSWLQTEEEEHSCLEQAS

[10] = molecular target: T2, Inhibitor of nuclear factor kappa-B kinase subunit alpha (Homo sapiens); assay: Binding affinity to IKKalpha in human HeLa cells at 10 uM preincubated with IL-1 beta for 3 hrs followed by incubation with compound for 2 hrs by pull down based western blotting analysis; format: cell-based; summary of the method: as §2
[11] = molecular target: T2, Inhibitor of nuclear factor kappa-B kinase subunit alpha (Homo sapiens); assay: Irreversible covalent binding affinity to IKKalpha in human HeLa cells at 10 uM preincubated with IL-1 beta for 3 hrs followed by incubation with compound for 2 hrs measured following rigorous washing by pull down based western blotting analysis; format: cell-based; summary of the method: as §2
[12] = Toxicity in po dosed rat; format: organism-based; conditions: in vivo

| SMILES | IC50 (HCC1599) [µM] | IC50 (PSN1) [µM] | IC50 [2] [µM] | IC50 (NCI-H446) [µM] | EC50 [3] [µM] | IC50 (SUD4) [µM] | IC50 [4] [µM] | IC50 (RCK8) [µM] | IC50 (CA46) [µM] | IC50 [5] [µM] | IC50 (HEK-293T) [µM] | IC50 [6] [µM] | IC50 (Hs-578T) [µM] | further results |
| --- | --- | --- | --- | --- | --- | --- | --- | --- | --- | --- | --- | --- | --- | --- |
| C=C1C[C@]23C[C@@]1(O)CC[C@@H]2c1cccc(C)c1[C@@H]3C(=O)O | > 10 | > 10 | > 10 | > 10 | > 100 | > 10 | > 10 | > 10 | > 10 | > 10 | > 10 | > 10 | > 10 | Kd [1]: 0.076 µM; Kd (Transcription factor p65): 6.34 µM |
| C#CCCNC(=O)[C@H]1[C@H]2[C@@]3(C=C[C@H](O)[C@@]2(C)C(=O)O3)[C@@H]2CC[C@]3(O)C[C@@]21CC3=C |  |  |  |  |  |  |  |  |  |  |  |  |  | inhibition [7]: inactive |
| C=C1C[C@]23C[C@@]1(O)CC[C@H]2[C@@]12C=C[C@H](O)[C@@](C)(C(=O)O1)[C@H]2[C@@H]3C(=O)OC | > 10 | > 10 | > 10 | > 10 | > 100 | > 10 | > 10 | > 10 | > 10 | > 10 | > 10 | > 10 | > 10 | inhibition [8]: inactive; inhibition [9]: inactive |
| C#CCCNC(=O)[C@H]1[C@@H]2[C@@]3(C)C(=O)C=C[C@@]2(OC3=O)[C@@H]2CC[C@]3(O)C[C@@]21CC3=C |  |  |  |  |  |  |  |  |  |  |  |  |  | inhibition [10]: Active; inhibition [11]: Active |
| C=C1C[C@]23C[C@@]1(O)CC[C@H]2[C@@]12C=C[C@H](O)[C@@](C)(C(=O)O1)[C@H]2[C@@H]3C(=O)O [GIBBERELLIN A3] | > 10 | > 10 | > 10 | > 10 | > 100 | > 10 | > 10 | > 10 | > 10 | > 10 | > 10 | > 10 | > 10 | LD50 [12]: 6300 mg/kg |
| COC(=O)[C@H]1c2c(C)cccc2[C@H]2CC[C@@]3(C)C[C@]21CC3=O | > 10 | > 10 | > 10 | > 10 | > 100 | > 10 | > 10 | > 10 | > 10 | > 10 | > 10 | > 10 | > 10 |  |
| C=C1C[C@]23C[C@@]1(O)CC[C@H]2c1cc2c(C(=O)O)coc2c(C)c1[C@@H]3C(=O)O | > 10 | > 10 | > 10 | > 10 | > 100 | > 10 | > 10 | > 10 | > 10 | > 10 | > 10 | > 10 | > 10 |  |
| C=C1C[C@]23C[C@@]1(O)CC[C@@H]2c1cccc(C)c1[C@@H]3C(=O)OC | > 10 | > 10 | > 10 | > 10 | > 100 | > 10 | > 10 | > 10 | > 10 | > 10 | > 10 | > 10 | > 10 |  |
| C=C1[C@@H]2OC(=O)[C@H]3[C@@H]4[C@@]5(C)C(=O)C=C[C@@]4(OC5=O)[C@@H]4CC[C@]1(O)C[C@]234 |  | > 10 | > 10 |  | 57 |  | > 10 |  |  | > 10 | > 10 | > 10 | > 10 | EC50 (HCC1599): 5.5 µM; EC50 (NCI-H446): 5.9 µM; EC50 (SUD4): 3 µM; EC50 (RCK8): 4.3 µM; EC50 (CA46): 3.7 µM |
